# ChEMBL document CHEMBL3407444, “Novel 2,4-disubstituted pyrimidines as potent, selective, and cell-permeable inhibitors of neuronal nitric oxide synthase” (J Med Chem, 2015)
# Columns and labels:
# [1] = Selectivity ratio of Ki for recombinant bovine endothelial NOS to Ki for recombinant rat neuronal NOS
# [2] = Selectivity ratio of Ki for recombinant mouse macrophage inducible NOS to Ki for recombinant rat neuronal NOS
# [3] = Inhibition of calmodulin-dependent bovine neuronal NOS using [3H]-arginine as substrate assessed as citrulline formation after 30 mins; set-up: species or system Bos taurus
# [4] = target: Nitric oxide synthase 1 (Rattus norvegicus, UniProt P29476); assay: Binding affinity to recombinant rat neuronal NOS overexpressed in Escherichia coli assessed as production of nitric oxide from L-arginine measured for 5 mins by oxyhemoglobin NO capture assay
# Sequence of Nitric oxide synthase 1 (Rattus norvegicus, UniProt P29476) (P29476 whole entry): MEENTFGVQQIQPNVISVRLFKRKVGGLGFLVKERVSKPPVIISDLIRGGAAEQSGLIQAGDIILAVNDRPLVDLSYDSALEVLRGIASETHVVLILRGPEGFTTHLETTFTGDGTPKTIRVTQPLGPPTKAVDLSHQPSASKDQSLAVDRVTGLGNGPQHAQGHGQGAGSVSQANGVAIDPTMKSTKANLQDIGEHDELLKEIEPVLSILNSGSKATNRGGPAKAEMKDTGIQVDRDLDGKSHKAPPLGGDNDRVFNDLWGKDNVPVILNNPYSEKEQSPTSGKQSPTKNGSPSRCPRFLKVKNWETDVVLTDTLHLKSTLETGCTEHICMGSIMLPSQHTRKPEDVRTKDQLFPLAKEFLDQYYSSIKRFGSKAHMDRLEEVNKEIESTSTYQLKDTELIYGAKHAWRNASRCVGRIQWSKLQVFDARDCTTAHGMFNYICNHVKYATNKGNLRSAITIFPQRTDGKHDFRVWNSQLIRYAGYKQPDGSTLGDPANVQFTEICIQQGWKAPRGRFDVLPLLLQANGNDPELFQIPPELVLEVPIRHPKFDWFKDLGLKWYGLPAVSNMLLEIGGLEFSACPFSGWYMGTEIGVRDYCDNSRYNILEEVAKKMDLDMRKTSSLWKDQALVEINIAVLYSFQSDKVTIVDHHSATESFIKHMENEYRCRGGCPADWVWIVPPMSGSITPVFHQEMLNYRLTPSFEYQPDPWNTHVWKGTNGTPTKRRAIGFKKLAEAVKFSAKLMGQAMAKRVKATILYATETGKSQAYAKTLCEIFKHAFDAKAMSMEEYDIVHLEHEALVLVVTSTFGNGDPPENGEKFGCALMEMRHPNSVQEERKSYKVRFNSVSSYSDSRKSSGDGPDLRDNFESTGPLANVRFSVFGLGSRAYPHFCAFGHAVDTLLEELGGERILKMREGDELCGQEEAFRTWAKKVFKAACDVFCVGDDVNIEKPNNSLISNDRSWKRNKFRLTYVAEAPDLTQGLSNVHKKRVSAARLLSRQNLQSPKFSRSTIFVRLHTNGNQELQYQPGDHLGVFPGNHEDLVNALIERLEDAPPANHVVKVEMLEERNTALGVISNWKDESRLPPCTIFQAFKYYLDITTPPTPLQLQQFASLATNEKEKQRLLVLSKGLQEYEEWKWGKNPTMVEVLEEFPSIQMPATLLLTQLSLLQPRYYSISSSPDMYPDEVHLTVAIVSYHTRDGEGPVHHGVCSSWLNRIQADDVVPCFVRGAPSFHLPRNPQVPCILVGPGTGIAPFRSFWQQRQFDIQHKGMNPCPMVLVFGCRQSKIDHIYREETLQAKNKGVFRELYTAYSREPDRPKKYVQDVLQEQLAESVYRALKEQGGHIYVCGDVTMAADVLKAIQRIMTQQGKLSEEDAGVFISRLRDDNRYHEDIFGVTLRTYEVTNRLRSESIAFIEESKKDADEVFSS
# [5] = target: T1, Nitric oxide synthase 3 (Bos taurus, UniProt P29473); assay: Binding affinity to recombinant bovine endothelial NOS overexpressed in Escherichia coli assessed as production of nitric oxide from L-arginine measured for 5 mins by oxyhemoglobin NO capture assay
# T1 sequence (P29473 whole entry): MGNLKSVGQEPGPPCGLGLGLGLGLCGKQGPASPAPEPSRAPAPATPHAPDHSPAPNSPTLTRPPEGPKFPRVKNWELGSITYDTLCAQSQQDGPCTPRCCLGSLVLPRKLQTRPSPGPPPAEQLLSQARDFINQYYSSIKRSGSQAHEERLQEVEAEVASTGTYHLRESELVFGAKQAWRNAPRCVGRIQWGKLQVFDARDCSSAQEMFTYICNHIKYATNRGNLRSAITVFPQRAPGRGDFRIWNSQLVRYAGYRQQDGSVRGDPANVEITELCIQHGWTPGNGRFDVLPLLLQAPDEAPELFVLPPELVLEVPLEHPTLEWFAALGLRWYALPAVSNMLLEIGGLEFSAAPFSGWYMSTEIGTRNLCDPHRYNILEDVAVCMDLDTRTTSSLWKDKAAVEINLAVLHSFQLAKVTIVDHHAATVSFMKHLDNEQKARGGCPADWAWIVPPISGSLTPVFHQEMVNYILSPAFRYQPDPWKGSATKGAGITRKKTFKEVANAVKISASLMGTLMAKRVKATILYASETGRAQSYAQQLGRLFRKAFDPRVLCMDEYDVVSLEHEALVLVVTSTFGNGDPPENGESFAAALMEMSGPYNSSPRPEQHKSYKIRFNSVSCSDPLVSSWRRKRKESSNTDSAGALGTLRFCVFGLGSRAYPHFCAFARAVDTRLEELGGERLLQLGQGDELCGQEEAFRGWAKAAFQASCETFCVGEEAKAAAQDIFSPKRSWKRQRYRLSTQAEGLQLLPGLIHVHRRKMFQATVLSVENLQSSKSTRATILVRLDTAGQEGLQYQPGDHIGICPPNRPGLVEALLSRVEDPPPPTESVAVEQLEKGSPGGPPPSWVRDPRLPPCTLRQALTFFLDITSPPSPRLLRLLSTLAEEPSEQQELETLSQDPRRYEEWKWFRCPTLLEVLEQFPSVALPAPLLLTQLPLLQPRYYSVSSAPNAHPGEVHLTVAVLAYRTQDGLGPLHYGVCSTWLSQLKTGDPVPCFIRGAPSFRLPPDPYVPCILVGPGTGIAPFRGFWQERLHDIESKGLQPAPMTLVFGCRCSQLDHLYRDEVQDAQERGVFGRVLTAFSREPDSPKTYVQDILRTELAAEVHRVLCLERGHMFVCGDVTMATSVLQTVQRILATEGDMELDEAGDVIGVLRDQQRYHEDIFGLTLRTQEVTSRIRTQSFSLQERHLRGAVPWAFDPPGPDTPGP
# Summary of the method: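 Purified recombinant bovine eNOS (E. coli-expressed) at 37 °C in 100 mM HEPES, 10% glycerol, pH 7.4, with 10 μM L-arginine and tetrahydrobiopterin, 100 μM NADPH, 0.83 mM CaCl2, ~320 units/mL calmodulin, and 3 μM human oxyhemoglobin. Methemoglobin formation read at 401 nm every 22 s for 5 min. Nine inhibitor concentrations (500 μM–50 nM), at least duplicate.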
# [6] = target: T2, Nitric oxide synthase, inducible (Mus musculus, UniProt P29477); assay: Binding affinity to recombinant mouse macrophage inducible NOS overexpressed in Escherichia coli assessed as production of nitric oxide from L-arginine measured for 5 mins by oxyhemoglobin NO capture assay
# T2 sequence (P29477 whole entry): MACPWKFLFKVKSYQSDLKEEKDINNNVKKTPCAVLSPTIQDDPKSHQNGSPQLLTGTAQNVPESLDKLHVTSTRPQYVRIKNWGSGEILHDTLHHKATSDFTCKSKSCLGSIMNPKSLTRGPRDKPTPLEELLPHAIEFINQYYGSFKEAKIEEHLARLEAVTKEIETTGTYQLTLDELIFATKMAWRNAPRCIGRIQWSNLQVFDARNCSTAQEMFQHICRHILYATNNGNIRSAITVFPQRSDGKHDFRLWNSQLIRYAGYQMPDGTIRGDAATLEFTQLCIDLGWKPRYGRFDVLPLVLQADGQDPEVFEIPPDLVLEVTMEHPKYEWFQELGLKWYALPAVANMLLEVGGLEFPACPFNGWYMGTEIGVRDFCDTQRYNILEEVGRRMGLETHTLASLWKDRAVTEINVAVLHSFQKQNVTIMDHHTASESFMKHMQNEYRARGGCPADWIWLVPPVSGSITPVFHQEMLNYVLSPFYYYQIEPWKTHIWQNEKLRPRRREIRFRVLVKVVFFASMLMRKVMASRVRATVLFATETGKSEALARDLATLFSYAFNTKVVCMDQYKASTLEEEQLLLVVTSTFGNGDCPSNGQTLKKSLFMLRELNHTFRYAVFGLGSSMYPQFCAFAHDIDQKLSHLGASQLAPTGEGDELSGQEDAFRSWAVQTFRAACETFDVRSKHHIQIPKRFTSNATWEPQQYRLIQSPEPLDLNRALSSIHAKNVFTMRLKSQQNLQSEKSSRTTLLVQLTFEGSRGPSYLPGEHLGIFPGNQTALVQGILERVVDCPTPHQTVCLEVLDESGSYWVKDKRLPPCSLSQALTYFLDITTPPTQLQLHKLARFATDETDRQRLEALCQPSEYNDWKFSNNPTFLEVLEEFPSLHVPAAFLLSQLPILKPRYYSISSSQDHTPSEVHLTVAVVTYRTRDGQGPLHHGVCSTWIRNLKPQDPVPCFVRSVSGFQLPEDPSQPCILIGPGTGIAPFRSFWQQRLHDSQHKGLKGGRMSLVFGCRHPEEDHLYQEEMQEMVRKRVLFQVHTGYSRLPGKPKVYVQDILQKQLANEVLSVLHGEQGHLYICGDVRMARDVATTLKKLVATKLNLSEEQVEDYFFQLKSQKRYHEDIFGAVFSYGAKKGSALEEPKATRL
# [7] = target: Nitric oxide synthase 1 (Homo sapiens, UniProt P29475); assay: Binding affinity to recombinant human neuronal NOS overexpressed in Escherichia coli assessed as production of nitric oxide from L-arginine measured for 5 mins by oxyhemoglobin NO capture assay
# Sequence of Nitric oxide synthase 1 (Homo sapiens, UniProt P29475) (P29475 whole entry): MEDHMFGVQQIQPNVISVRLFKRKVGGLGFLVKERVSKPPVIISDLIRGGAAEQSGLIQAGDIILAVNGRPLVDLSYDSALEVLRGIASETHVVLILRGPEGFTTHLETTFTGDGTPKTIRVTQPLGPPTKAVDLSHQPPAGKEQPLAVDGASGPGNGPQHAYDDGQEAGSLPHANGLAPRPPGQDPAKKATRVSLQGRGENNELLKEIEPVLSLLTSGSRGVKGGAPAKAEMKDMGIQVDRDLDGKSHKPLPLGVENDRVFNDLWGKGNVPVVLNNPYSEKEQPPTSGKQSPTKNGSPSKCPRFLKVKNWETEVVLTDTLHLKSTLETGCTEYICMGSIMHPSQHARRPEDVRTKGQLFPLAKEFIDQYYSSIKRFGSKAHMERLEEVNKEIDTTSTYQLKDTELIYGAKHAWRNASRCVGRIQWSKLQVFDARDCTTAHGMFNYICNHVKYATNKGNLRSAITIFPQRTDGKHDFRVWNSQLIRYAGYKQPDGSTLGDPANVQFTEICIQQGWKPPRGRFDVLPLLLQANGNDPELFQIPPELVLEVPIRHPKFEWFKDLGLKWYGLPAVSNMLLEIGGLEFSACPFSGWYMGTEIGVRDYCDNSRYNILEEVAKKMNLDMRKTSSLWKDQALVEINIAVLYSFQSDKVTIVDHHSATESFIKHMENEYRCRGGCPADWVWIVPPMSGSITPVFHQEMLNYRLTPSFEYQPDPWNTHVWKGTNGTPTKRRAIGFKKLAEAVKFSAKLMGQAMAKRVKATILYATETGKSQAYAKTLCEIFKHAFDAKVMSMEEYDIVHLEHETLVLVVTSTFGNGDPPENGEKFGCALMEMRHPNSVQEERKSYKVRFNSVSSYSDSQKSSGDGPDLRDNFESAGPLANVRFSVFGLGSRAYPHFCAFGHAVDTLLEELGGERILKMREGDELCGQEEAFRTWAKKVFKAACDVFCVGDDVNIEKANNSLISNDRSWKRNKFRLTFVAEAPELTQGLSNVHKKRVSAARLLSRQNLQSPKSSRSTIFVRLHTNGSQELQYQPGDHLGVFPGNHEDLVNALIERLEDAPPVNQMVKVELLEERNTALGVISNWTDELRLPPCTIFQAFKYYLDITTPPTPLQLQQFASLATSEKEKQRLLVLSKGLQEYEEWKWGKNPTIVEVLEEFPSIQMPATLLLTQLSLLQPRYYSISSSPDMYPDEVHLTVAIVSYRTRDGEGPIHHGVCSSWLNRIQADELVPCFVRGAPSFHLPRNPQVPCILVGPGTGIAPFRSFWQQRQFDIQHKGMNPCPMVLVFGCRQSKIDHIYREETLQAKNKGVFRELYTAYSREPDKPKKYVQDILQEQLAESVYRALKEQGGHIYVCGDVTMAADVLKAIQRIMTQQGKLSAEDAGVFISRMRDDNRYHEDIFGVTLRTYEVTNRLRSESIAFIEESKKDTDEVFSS
# [8] = target: T3, Alpha-2C adrenergic receptor (Homo sapiens, UniProt P18825); assay: Binding affinity to human adrenergic alpha-2C receptor after 90 mins by radioligand displacement assay
# T3 sequence (P18825 whole entry): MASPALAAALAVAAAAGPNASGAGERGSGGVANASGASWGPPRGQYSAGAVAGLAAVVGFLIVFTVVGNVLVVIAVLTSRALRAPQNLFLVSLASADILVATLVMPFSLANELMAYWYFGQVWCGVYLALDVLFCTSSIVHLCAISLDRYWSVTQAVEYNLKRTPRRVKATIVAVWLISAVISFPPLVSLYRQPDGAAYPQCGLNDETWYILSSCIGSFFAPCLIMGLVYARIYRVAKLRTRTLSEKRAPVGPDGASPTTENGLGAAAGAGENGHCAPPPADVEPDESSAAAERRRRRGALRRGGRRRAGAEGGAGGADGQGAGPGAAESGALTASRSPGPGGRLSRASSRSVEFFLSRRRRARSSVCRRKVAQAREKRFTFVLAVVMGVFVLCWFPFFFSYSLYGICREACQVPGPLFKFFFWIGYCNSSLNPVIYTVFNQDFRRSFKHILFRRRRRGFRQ
# [9] = target: T4, Sigma non-opioid intracellular receptor 1 (Homo sapiens, UniProt Q99720); assay: Binding affinity to human sigma-1 receptor after 90 mins by radioligand displacement assay
# T4 sequence (Q99720 whole entry): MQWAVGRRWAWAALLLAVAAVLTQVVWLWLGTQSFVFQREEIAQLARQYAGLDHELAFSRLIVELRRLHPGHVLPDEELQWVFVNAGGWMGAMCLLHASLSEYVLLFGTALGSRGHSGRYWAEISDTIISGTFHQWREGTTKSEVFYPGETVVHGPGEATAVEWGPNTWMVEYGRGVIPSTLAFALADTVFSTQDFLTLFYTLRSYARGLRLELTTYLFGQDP
# [10] = target: CYP2C19 (Homo sapiens, UniProt P33261); assay: Inhibition of human liver microsomal CYP2C19 using S-mephenytoin as substrate at 10 uM preincubated for 5 mins followed by NADPH addition measured after 20 mins by LC-MS/MS analysis; format: ADME; conditions: liver microsomes, probe S-mephenytoin
# Sequence of CYP2C19 (P33261 whole entry): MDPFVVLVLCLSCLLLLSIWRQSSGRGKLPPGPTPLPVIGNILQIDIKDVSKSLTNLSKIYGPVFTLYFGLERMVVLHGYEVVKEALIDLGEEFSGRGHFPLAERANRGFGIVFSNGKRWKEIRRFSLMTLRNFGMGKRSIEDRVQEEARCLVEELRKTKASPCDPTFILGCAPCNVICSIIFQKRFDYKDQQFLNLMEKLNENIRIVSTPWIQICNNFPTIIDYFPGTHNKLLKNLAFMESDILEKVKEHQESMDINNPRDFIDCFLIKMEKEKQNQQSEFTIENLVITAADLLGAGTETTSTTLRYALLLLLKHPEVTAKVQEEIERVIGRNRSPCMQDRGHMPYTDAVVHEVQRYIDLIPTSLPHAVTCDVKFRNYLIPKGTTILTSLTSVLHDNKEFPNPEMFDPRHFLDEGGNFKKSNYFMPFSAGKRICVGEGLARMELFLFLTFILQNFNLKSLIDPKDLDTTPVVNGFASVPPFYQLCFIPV
# Summary of the method: (§1)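 Human liver microsomes in Kphos buffer, test compound at 10 μM (DMSO). Probe substrate added and preincubated 5 min at 37 °C, then started with NADPH. Incubation times: CYP3A4 (midazolam) 5 min, CYP2D6 (bufuralol) 10 min, CYP2C19 (S-mephenytoin) 20 min. Stopped with cold acetonitrile containing internal standard. Metabolites measured by LC-MS/MS; % inhibition from peak-area ratios relative to DMSO control.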
# [11] = target: CYP2D6 (Homo sapiens, UniProt P10635); assay: Inhibition of human liver microsomal CYP2D6 using bufuralol as substrate at 10 uM preincubated for 5 mins followed by NADPH addition measured after 10 mins by LC-MS/MS analysis; format: ADME; conditions: liver microsomes, probe bufuralol; summary of the method: as §1
# [12] = target: CYP3A4 (Homo sapiens, UniProt P08684); assay: Inhibition of human liver microsomal CYP3A4 using midazolam as substrate at 10 uM preincubated for 5 mins followed by NADPH addition measured after 5 mins by LC-MS/MS analysis; format: ADME; conditions: liver microsomes, probe midazolam; summary of the method: as §1
# Sequence of CYP3A4 (P08684 whole entry): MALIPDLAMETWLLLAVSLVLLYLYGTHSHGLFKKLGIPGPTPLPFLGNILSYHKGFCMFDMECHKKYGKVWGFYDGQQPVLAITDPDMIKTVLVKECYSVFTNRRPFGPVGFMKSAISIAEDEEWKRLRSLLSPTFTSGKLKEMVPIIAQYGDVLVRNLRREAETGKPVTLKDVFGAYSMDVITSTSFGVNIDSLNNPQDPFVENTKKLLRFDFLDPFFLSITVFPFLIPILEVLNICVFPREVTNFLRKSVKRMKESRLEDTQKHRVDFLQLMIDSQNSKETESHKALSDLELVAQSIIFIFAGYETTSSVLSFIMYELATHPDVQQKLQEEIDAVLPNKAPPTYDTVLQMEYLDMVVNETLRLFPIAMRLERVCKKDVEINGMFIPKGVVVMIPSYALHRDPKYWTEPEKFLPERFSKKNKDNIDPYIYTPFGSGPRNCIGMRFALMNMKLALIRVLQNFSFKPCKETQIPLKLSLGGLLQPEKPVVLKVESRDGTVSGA
# [13] = Permeability across apical to basolateral side in human Caco2 cells assessed as drug recovery at 10 uM after 2 hrs by LC/MS/MS analysis; format: ADME, cell-based; conditions: caco-2, 2 h
# Summary of the method: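 Caco-2 monolayers grown 3 weeks, integrity checked by Lucifer yellow transport. Compound 10 μM for 2 h added apically; apical buffer HBSS/10 mM HEPES with glucose, pH 6.5, basolateral transport buffer pH 7.4. Receiver side sampled and quantified by LC/MS/MS; recovery reported.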
# [14] = target: 5-hydroxytryptamine receptor 2A (Homo sapiens) (UniProt P28223); assay: Binding affinity to human 5-HT2A receptor at 10 uM after 90 mins by radioligand displacement assay relative to control
# Sequence of 5-hydroxytryptamine receptor 2A (Homo sapiens) (P28223 whole entry): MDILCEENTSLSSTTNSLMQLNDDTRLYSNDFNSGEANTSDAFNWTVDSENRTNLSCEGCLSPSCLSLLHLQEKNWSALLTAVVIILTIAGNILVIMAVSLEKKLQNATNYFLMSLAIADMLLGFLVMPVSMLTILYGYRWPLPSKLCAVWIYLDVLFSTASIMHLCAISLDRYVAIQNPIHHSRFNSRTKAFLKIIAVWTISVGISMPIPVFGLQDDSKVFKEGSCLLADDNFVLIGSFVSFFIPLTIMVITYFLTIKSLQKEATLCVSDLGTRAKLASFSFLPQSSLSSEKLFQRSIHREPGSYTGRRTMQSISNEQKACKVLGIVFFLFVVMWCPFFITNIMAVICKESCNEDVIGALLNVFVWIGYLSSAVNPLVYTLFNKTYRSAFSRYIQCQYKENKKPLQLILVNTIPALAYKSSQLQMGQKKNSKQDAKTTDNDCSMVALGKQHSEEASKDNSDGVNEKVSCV
# [15] = target: T5, Alpha-2C adrenergic receptor (Homo sapiens) (UniProt P18825); assay: Binding affinity to human adrenergic alpha-2C receptor at 10 uM after 90 mins by radioligand displacement assay relative to control
# T5 sequence (whole entry): T3 sequence (P18825 whole entry)
# [16] = target: T4, Sigma non-opioid intracellular receptor 1; assay: Binding affinity to human sigma-1 receptor at 10 uM after 90 mins by radioligand displacement assay relative to control
# [17] = species on record: Homo sapiens; assay: Binding affinity to human sigma-2 receptor at 10 uM after 90 mins by radioligand displacement assay relative to control
# [18] = target: T6, 5-hydroxytryptamine receptor 1A (Homo sapiens) (UniProt P08908); conditions: 10 uM
# T6 sequence (whole entry): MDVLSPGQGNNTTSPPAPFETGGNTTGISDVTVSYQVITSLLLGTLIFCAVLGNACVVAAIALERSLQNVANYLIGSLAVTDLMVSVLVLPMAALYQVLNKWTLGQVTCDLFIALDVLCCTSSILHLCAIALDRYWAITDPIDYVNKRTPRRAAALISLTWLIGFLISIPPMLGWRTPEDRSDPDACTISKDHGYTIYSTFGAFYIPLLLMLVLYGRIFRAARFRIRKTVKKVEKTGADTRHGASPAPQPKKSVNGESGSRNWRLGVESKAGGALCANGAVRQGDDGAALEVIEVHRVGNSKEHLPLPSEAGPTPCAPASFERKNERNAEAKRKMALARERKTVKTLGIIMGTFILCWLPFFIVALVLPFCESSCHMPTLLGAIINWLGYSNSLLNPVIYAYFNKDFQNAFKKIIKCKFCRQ
# [19] = target: D(3) dopamine receptor (Homo sapiens) (UniProt P35462); conditions: 10 uM
# Sequence of D(3) dopamine receptor (Homo sapiens) (P35462 whole entry): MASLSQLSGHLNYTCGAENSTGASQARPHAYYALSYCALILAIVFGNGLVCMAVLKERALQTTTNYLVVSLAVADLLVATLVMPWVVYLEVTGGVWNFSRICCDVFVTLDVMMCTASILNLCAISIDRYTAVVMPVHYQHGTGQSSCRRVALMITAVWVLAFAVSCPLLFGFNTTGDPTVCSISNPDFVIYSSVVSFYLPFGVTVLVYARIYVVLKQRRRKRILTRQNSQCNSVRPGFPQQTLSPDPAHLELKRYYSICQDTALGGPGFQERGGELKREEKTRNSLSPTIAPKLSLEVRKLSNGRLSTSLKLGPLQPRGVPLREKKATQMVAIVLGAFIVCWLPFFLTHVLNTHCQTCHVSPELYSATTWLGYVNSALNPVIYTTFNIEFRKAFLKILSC
# [20] = Selectivity ratio of Ki for recombinant human neuronal NOS to Ki for recombinant rat neuronal NOS
smiles,measurement,setting,value
Fc1cccc(CCNCCNc2ccnc(-n3ccnc3)n2)c1,Ratio Ki,[1],109
same,Ratio Ki,[2],17
c1c[nH]cn1 [IMIDAZOLE],IC50,[3],200000 nM
Cc1cncn1-c1nccc(CCNCCCc2cccc(F)c2)n1,Ki,[4],60 nM
same,Ki,[5],15400 nM
same,Ki,[6],24000 nM
same,Ki,[7],303 nM
Fc1cccc(CCCNCc2ccnc(-n3ccnc3)n2)c1,Ratio Ki,[1],33
same,Ratio Ki,[2],4
Cl.Fc1cccc(CCCNCCc2ccnc(-n3ccnc3)n2)c1,Ki,[8],200 nM
same,Ki,[9],200 nM
same,"inhibition at 20 min, 10 µM",[10],> 70%
same,"inhibition at 10 min, 10 µM",[11],> 70%
same,"inhibition at 5 min, 10 µM",[12],> 70%
same,Drug recovery,[13],73%
same,inhibition,[14],88%
same,inhibition,[15],95%
same,inhibition,[16],94%
same,inhibition,[17],88%
same,inhibition,[18],83%
same,inhibition,[19],87%
Clc1cccc(CCCNCCc2ccnc(-n3ccnc3)n2)c1,Ki,[6],910 nM
same,Ratio Ki,[1],253
same,Ratio Ki,[2],28
same,Ratio Ki,[20],3.9
c1ccc(-n2ccnc2)cc1,IC50,[3],25000 nM
Fc1cccc(C[C@@H]2C[C@H]2NCCc2ccnc(-n3ccnc3)n2)c1,Ki,[4],18 nM
same,Ki,[5],10300 nM
same,Ki,[6],2140 nM
same,Ki,[7],137 nM
Fc1cccc(CCCNCCc2ccnc(-n3cncn3)n2)c1,Ki,[4],27000 nM
Fc1cccc(C2CC2CNCCc2ccnc(-n3ccnc3)n2)c1 (stereo not given),Ratio Ki,[1],71
same,Ratio Ki,[2],34
same,Ratio Ki,[20],6.4
Cc1cn(-c2nccc(CCNCCCc3cccc(F)c3)n2)cn1,Ki,[4],81000 nM
Cc1nccn1-c1nccc(CCNCCCc2cccc(F)c2)n1,Ki,[4],11500 nM
Fc1cccc(C[C@H]2C[C@@H]2NCCc2ccnc(-n3ccnc3)n2)c1,Ki,[4],150 nM
same,Ki,[5],40000 nM
same,Ki,[6],3000 nM
same,Ki,[7],873 nM
